Data on one molecule can be found in article PMC2141641 (The Journal of Cell Biology, 1997).

The subject of assay [1] is CD36–GST fusion protein FP298-439. Details: species or system human. The following applies: 125I–TSP-1 20 μg/ml; equal to binding in the presence of 5 mM EDTA; n = 5. The method, boiled down: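 GST–CD36 fusion protein was coated overnight at 4°C at 10 μg/ml in carbonate buffer, pH 9.8 (200–280 ng/well). Wells were washed with TBS-T and blocked with TBS-T/0.5% BSA. 125I–TSP-1 (20 μg/ml; 0.5–1 mCi/mg) in TBS-T was incubated 2 h at 22°C. Wells were washed and bound counts measured by gamma counting. 5 mM EDTA defined nonspecific binding.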

Another assay deals with TSP-1. The following applies: ref Pearce et al., 1995; cited from earlier work.
In assay [2] the test system is Bovine adrenal capillary endothelial cells (BCECs). Briefly: Endothelial cell migration assay, BCECs. The assay is classed as cell-based. The following applies: TSP-1 2 nM; fusion protein preincubated 2 h at 4°C; migration 4 h at 37°C. Summed up: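 Bovine adrenal capillary cells (DME, 10% donor calf serum, 1% endothelial mitogen; passage 15) were starved overnight in DME/0.1% BSA. 3 × 10^4 cells/well were attached 2 h at 37°C to a gelatinized membrane in an inverted Boyden chamber, then reinverted. GST–CD36 fusion proteins were preincubated with 2 nM TSP-1, warmed to room temperature, and added to the top wells. Migration to bFGF ran 4 h at 37°C. Migrated cells/10 high-power fields counted; normalized to bFGF minus background.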

B1: FP298-439: control fusion protein unable to bind TSP-1 spanning CD36 amino acids 298–439 (protein)
chain: KAFASPVENPDNYCFCTEKIISKNCTSYGVLDISKCKEGRPVYISLPHFLYASPDVSEPIDGLNPNEEEHRTYLDIEPITGFTLQFAKRLQVNLLVKPSEKIQVLKNLKRNYIVPILWLNETGTIGDEKANMFRSQVTGKIN
modifications: left off: GST, end not stated, kept
For B1, in assay [1], the “TSP-1 binding to immobilized fusion protein (in words)” value is reported as “only background binding”. For the same molecule, the “binding of fusion protein to TSP-1” value in the assay on TSP-1 is “unable to bind TSP-1”. The “block of TSP-1 inhibition of bFGF-induced migration” value in assay [2] was “ineffective”.
